Measurements as given in ChEMBL document CHEMBL3822380, “Simple avarone mimetics as selective agents against multidrug resistant cancer cells” (Eur J Med Chem, 2016).
≈ marks a conversion by molar mass, not a printed value. Blank lines part the entries; values can stand above or below the compound they belong to. Calls of active or inactive are those of the source.

What was measured:
HaCaT [1] = test: Cytotoxicity against human HaCaT cells after 72 hrs by MTT assay; assay type: cell-based; details: for IC50: Homo sapiens, HaCaT; for IC30: human, hacat
Summary of the method: (§1)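 Seeding in 96-well plates at 1000 (NCI-H460), 2000 (NCI-H460/R) or 4000 (HaCaT) cells/well, treated after 24 h for 72 h. MTT at 0.4 mg/mL final, 4 h at 37 °C. Formazan dissolved in DMSO, absorbance read at 540 nm. Inhibition % = (1 − A treated/A untreated)×100. IC30 and IC50 obtained by linear regression.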

[2] = Induction of apoptosis in human HaCaT cells assessed as live cells at 25 uM after 72 hrs by annexin-V/propidium iodide staining-based flow cytometric analysis (reference value: 96.8%); assay type: cell-based; details: read-out: Activity
NCI-H460 [3] = test: Induction of apoptosis in multidrug resistant human NCI-H460 cells assessed as dead cells at 25 uM after 72 hrs by annexin-V/propidium iodide staining-based flow cytometric analysis (reference value: 1.5%); assay type: functional
NCI-H460 [4] = test: Induction of apoptosis in human NCI-H460 cells assessed as late apoptotic/necrotic cells at 25 uM after 72 hrs by annexin-V/propidium iodide staining-based flow cytometric analysis (reference value: 0.2%); assay type: functional
HaCaT [5] = test: Induction of apoptosis in human HaCaT cells assessed as dead cells at 25 uM after 72 hrs by annexin-V/propidium iodide staining-based flow cytometric analysis (reference value: 2.8%); assay type: cell-based
HaCaT [6] = test: Induction of superoxide anion generation in human HaCaT cells at 25 uM after 72 hrs by DHE staining-based flow cytometric analysis relative to control; assay type: cell-based
Summary of the method: (§2)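 Seeded as for cell death (50,000 or 100,000 cells/well), treated 72 h at 25 µM, with CDDP 5 µM as control. Adherent cells trypsinized and loaded with 1 µM DHE for 30 min at 37 °C in the dark, then washed twice in PBS. Flow cytometry at ex 488/em 585 nm (FL2-H). Mean fluorescence intensity corrected for autofluorescence and compared with untreated control.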

NCI-H460 [7] = test: Induction of apoptosis in multidrug resistant human NCI-H460 cells assessed as live cells at 25 uM after 72 hrs by annexin-V/propidium iodide staining-based flow cytometric analysis (reference value: 96.4%); assay type: functional
NCI-H460 [8] = test: Induction of superoxide anion generation in human NCI-H460 cells at 25 uM after 72 hrs by DHE staining-based flow cytometric analysis relative to control; assay type: functional, cell-based; summary of the method: as §2
HaCaT [9] = test: Induction of apoptosis in human HaCaT cells assessed as early apoptotic cells at 25 uM after 72 hrs by annexin-V/propidium iodide staining-based flow cytometric analysis (reference value: 0.2%); assay type: cell-based
NCI-H460 [10] = test: Cytotoxicity against human NCI-H460 cells after 72 hrs by MTT assay; assay type: functional, cell-based; details: NCI-H460, 72 h; summary of the method: as §1
HaCaT [11] = test: Induction of apoptosis in human HaCaT cells assessed as late apoptotic/necrotic cells at 25 uM after 72 hrs by annexin-V/propidium iodide staining-based flow cytometric analysis (reference value: 0.2%); assay type: cell-based
NCI-H460 [12] = test: Induction of apoptosis in multidrug resistant human NCI-H460 cells assessed as early apoptotic cells at 25 uM after 72 hrs by annexin-V/propidium iodide staining-based flow cytometric analysis (reference value: 1.1%); assay type: functional
NCI-H460 [13] = test: Induction of apoptosis in multidrug resistant human NCI-H460 cells assessed as late apoptotic/necrotic cells at 25 uM after 72 hrs by annexin-V/propidium iodide staining-based flow cytometric analysis (reference value: 1%); assay type: functional
NCI-H460 [14] = test: Induction of apoptosis in human NCI-H460 cells assessed as dead cells at 25 uM after 72 hrs by annexin-V/propidium iodide staining-based flow cytometric analysis (reference value: 1.2%); assay type: functional
NCI-H460 [15] = test: Cytotoxicity against multidrug resistant human NCI-H460 cells after 72 hrs by MTT assay; assay type: functional, cell-based; details: NCI-H460, 72 h; summary of the method: as §1
NCI-H460 [16] = test: Induction of apoptosis in human NCI-H460 cells assessed as early apoptotic cells at 25 uM after 72 hrs by annexin-V/propidium iodide staining-based flow cytometric analysis (reference value: 0.3%); assay type: functional
NCI-H460 [17] = test: Induction of superoxide anion generation in multidrug resistant human NCI-H460 cells at 25 uM after 72 hrs by DHE staining-based flow cytometric analysis relative to control; assay type: functional, cell-based; summary of the method: as §2
NCI-H460 [18] = test: Induction of apoptosis in human NCI-H460 cells assessed as live cells at 25 uM after 72 hrs by annexin-V/propidium iodide staining-based flow cytometric analysis (reference value: 98.3%); assay type: functional
NCI-H460 [19] = test: Selectivity ratio of IC30/IC50 for human NCI-H460 cells to IC30/IC50 for multidrug resistant human NCI-H460 cells; assay type: functional
Summary of the method: (§3)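 Fold threshold of 1.5 used to call selectivity to cancer cells, resistance, or selectivity to MDR cells.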

[20] = Selectivity ratio of IC30/IC50 for human HaCaT cells to IC30/IC50 for multidrug resistant human NCI-H460 cells; assay type: ADME, cell-based; details: HaCaT cells versus multidrug resistant NCI-H460 cells; summary of the method: as §3
[21] = Selectivity ratio of IC30/IC50 for human HaCaT cells to IC30/IC50 for human NCI-H460 cells; assay type: ADME, cell-based; details: HaCaT cells versus NCI-H460 cells; summary of the method: as §3
HaCaT [22] = test: Induction of mitochondrial membrane potential depolarization in human HaCaT cells at 25 uM after 15 mins by JC1-staining-based flow cytometric analysis; assay type: cell-based; details: 0.25 h
Summary of the method: (§4)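 Cells treated with 25 µM compound, with CDDP 5 µM as control. Stained with JC-1 for 15 min at 37 °C in a CO2 incubator, washed twice in assay buffer and resuspended in PBS. Flow cytometry read red aggregate (FL2-H) versus green monomer (FL1-H) fluorescence. Live cells were also imaged by fluorescence microscopy.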

NCI-H460 [23] = test: Induction of mitochondrial membrane potential depolarization in multidrug resistant human NCI-H460 cells at 25 uM after 15 mins by JC1-staining-based flow cytometric analysis; assay type: functional, cell-based; summary of the method: as §4
NCI-H460 [24] = test: Induction of mitochondrial membrane potential depolarization in human NCI-H460 cells at 25 uM after 15 mins by JC1-staining-based flow cytometric analysis; assay type: functional, cell-based; summary of the method: as §4
Candida albicans = test: Antifungal activity against Candida albicans ATCC 10231 by broth microdilution method; assay type: functional
Summary of the method: (§5)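 Broth microdilution per NCCLS. Compounds dissolved in DMSO as 10 mg/mL stock, diluted in Mueller Hinton broth (bacteria) or Sabouraud dextrose broth (fungi). Amikacin served as the positive control for bacteria and nystatin for fungi.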

Escherichia coli = test: Antibacterial activity against Escherichia coli ATCC 25922 by broth microdilution method; assay type: functional; summary of the method: as §5
Micrococcus luteus [25] = test: Antibacterial activity against Micrococcus luteus ATCC 4698 by broth microdilution method; assay type: functional; details: NCTC 2665; summary of the method: as §5
Clostridium sporogenes = test: Antibacterial activity against Clostridium sporogenes ATCC 19404 by broth microdilution method; assay type: functional; summary of the method: as §5
Salmonella enteritidis = test: Antibacterial activity against Salmonella enterica subsp. enterica serovar Enteritidis ATCC 13076 by broth microdilution method; assay type: functional; summary of the method: as §5
Bacillus spizizenii = test: Antibacterial activity against Bacillus subtilis ATCC 6633 by broth microdilution method; assay type: functional; summary of the method: as §5
Staphylococcus aureus = test: Antibacterial activity against Staphylococcus aureus ATCC 6538 by broth microdilution method; assay type: functional; summary of the method: as §5
Pseudomonas aeruginosa = test: Antibacterial activity against Pseudomonas aeruginosa ATCC 9027 by broth microdilution method; assay type: functional; summary of the method: as §5
Micrococcus luteus [26] = test: Antibacterial activity against Micrococcus luteus ATCC 10240 by broth microdilution method; assay type: functional; summary of the method: as §5
Aspergillus brasiliensis = test: Antifungal activity against Aspergillus brasiliensis ATCC 16404 by broth microdilution method; assay type: functional; summary of the method: as §5
Saccharomyces cerevisiae = test: Antifungal activity against Saccharomyces cerevisiae ATCC 9763 by broth microdilution method; assay type: functional; summary of the method: as §5

SMILES: CCCCCCCCNC1=CC(=O)C=C(C[C@]2(C)[C@@H](C)CC[C@]3(C)C(C)=CCC[C@@H]23)C1=O
- IC50 (HaCaT [1]): 17 µM
- IC30 (HaCaT [1]): 13 µM
- viability at 72 h, 25 µM [2]: 85.3%
- Activity (NCI-H460 [3]): 7.3%
- Activity (NCI-H460 [4]): 0.3%
- Activity (HaCaT [5]): 13.8%
- Activity (HaCaT [6]): Toxic
- Activity (NCI-H460 [7]): 92.6%
- Activity (NCI-H460 [8]): inactive
- Activity (HaCaT [9]): 0.3%
- IC30 (NCI-H460 [10]): 21 µM
- IC50 (NCI-H460 [10]): 38 µM
- Activity (HaCaT [11]): 0.6%
- Activity (NCI-H460 [12]): 0%
- Activity (NCI-H460 [13]): 0.1%
- Activity (NCI-H460 [14]): 3.9%
- IC30 (NCI-H460 [15]): 13 µM
- IC50 (NCI-H460 [15]): 35 µM
- Activity (NCI-H460 [16]): 0.1%
- Activity (NCI-H460 [17]): Active
- Activity (NCI-H460 [18]): 95.7%

SMILES: CC1=CCC[C@H]2[C@](C)(CC3=CC(=O)C(NCCc4ccccc4)=CC3=O)[C@@H](C)CC[C@]12C
- selectivity ratio (NCI-H460 [19]): <=1.5
- IC50 (HaCaT [1]): > 100 µM
- IC30 (HaCaT [1]): 76 µM
- viability at 72 h, 25 µM [2]: 89.5%
- selectivity ratio [20]: ≤ 1.5
- Activity (NCI-H460 [3]): 4.1%
- Activity (NCI-H460 [4]): 0.5%
- selectivity ratio [21]: ≤ 1.5
- Activity (HaCaT [5]): 9.2%
- Activity (NCI-H460 [7]): 94.9%
- Activity (HaCaT [9]): 0.3%
- IC30 (NCI-H460 [10]): 75 µM
- IC50 (NCI-H460 [10]): > 100 µM
- Activity (HaCaT [11]): 1%
- Activity (NCI-H460 [12]): 0.4%
- Activity (NCI-H460 [13]): 0.6%
- Activity (NCI-H460 [14]): 7.2%
- IC30 (NCI-H460 [15]): 10 µM
- IC50 (NCI-H460 [15]): 91 µM
- Activity (NCI-H460 [16]): 0.3%
- Activity (NCI-H460 [17]): inactive
- Activity (NCI-H460 [18]): 92%

SMILES: CC(C)(C)C1=CC(=O)C=CC1=O
- IC50 (HaCaT [1]): 95 µM
- IC30 (HaCaT [1]): 41 µM
- viability at 72 h, 25 µM [2]: 86.8%
- Activity (HaCaT [22]): Non-toxic
- Activity (NCI-H460 [23]): inactive
- Activity (NCI-H460 [3]): 3.1%
- Activity (NCI-H460 [24]): inactive
- Activity (NCI-H460 [4]): 0.5%
- Activity (HaCaT [5]): 7.5%
- Activity (NCI-H460 [7]): 95.2%
- Activity (HaCaT [9]): 1.9%
- IC30 (NCI-H460 [10]): > 100 µM
- IC50 (NCI-H460 [10]): > 100 µM
- Activity (HaCaT [11]): 3.8%
- Activity (NCI-H460 [12]): 0.5%
- Activity (NCI-H460 [13]): 1.2%
- Activity (NCI-H460 [14]): 3.8%
- IC30 (NCI-H460 [15]): 31 µM
- IC50 (NCI-H460 [15]): 72 µM
- Activity (NCI-H460 [16]): 0.5%
- Activity (NCI-H460 [18]): 95.2%

- MIC (Candida albicans): 2320 µM (≈ 626 µg/mL)
- MIC (Escherichia coli): 9 µM (≈ 2.42 µg/mL)
- MIC (Micrococcus luteus [25]): 4650 µM (≈ 1250 µg/mL)
- MIC (Clostridium sporogenes): 2320 µM (≈ 626 µg/mL)
- MIC (Salmonella enteritidis): 4650 µM (≈ 1250 µg/mL)
- MIC (Bacillus spizizenii): 2320 µM (≈ 626 µg/mL)
- MIC (Staphylococcus aureus): 9 µM (≈ 2.42 µg/mL)
- MIC (Pseudomonas aeruginosa): 2320 µM (≈ 626 µg/mL)
- MIC (Micrococcus luteus [26]): 9 µM (≈ 2.42 µg/mL)
- MIC (Aspergillus brasiliensis): 2320 µM (≈ 626 µg/mL)
- MIC (Saccharomyces cerevisiae): 2320 µM (≈ 626 µg/mL)
SMILES: CC(C)(C)C1=CC(=O)C=C(NCc2ccccc2)C1=O
- selectivity ratio (NCI-H460 [19]): <=1.5
- IC50 (HaCaT [1]): 21 µM
- IC30 (HaCaT [1]): 12 µM
- selectivity ratio [20]: ≤ 1.5
- selectivity ratio [21]: ≤ 1.5
- IC30 (NCI-H460 [10]): 5 µM
- IC50 (NCI-H460 [10]): 14 µM
- IC30 (NCI-H460 [15]): 3 µM
- IC50 (NCI-H460 [15]): 10 µM
